Assay results taken from ChEMBL document CHEMBL1152347, “A selective account of effective paradigms and significant outcomes in the discovery of inspirational marine natural products” (J Nat Prod, 2009).
≈ marks a conversion by molar mass, not a printed value. Each block holds one compound with its values, some of them ahead of it.

How the values were obtained:
[1] = system: KB; experiment: Cytotoxicity against human KB cells; format: functional, cell-based
[2] = system: HCT-116; experiment: Cytotoxicity against human HCT116 xenografted in SCID mouse at 12.3 mg/kg/day, iv administered as bolus dose from 3 days after tumor implantation for 5 days measured on day 9 relative to control; format: functional
In short: (§1)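 SCID mice implanted with HCT-116 tumour cells, dosed iv as a bolus daily for 5 days starting 3 days after inoculation and followed to day 30. Tumour response read as %T/C against untreated controls; body weights tracked over the 30 days and compared with untreated controls.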

[3] = system: HCT-116; experiment: Cytotoxicity against human HCT116 xenografted in SCID mouse at 25 mg/kg/day, iv administered as bolus dose from 3 days after tumor implantation for 5 days measured on day 11 relative to control; format: functional; in short: as §1
[4] = system: Mus musculus; experiment: Toxicity in human HCT116 xenografted SCID mouse assessed as increase in body weight at 12.3 mg/kg/day, iv administered as bolus dose from 3 days after tumor implantation for 5 days measured after 30 days; format: organism-based; set-up: route intravenous; conditions: in vivo, 720 h; in short: as §1
[5] = system: Mus musculus; experiment: Toxicity in human HCT116 xenografted SCID mouse assessed as increase in body weight at 25 mg/kg/day, iv administered as bolus dose from 3 days after tumor implantation for 5 days measured after 30 days; format: organism-based; set-up: route intravenous; conditions: in vivo, 720 h; in short: as §1
[6] = system: MDA-MB-435; experiment: Cytotoxicity against human MDA-MB-435 cells; format: functional, cell-based; conditions: for CC50: read-out: LC50 (the source's name)
[7] = Toxicity in SCID mouse assessed as maximum tolerated dose; format: organism-based; conditions: in vivo
[8] = system: HCT-116; experiment: Cytotoxicity against human HCT116 cells; format: functional, cell-based
In short: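 HCT-116 cells in liquid culture; IC50 from two determinations, reported as their median.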

[9] = system: HCT-116; experiment: Cytotoxicity against human HCT116 cells after 2 hrs by clonogenic assay; format: functional
In short: (§2)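 Clonogenic dose-response on HCT-116 cells with exposures of 2, 24 and 168 h; the value is the concentration giving 90% cell kill at each exposure time.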

[10] = system: HCT-116; experiment: Cytotoxicity against human HCT116 cells after 24 hrs by clonogenic assay; format: functional; in short: as §2
[11] = biological target: Methionine aminopeptidase 2 (Homo sapiens, UniProt P50579); experiment: Inhibition of methionine aminopeptidase 2
Chain of Methionine aminopeptidase 2 (P50579 whole entry): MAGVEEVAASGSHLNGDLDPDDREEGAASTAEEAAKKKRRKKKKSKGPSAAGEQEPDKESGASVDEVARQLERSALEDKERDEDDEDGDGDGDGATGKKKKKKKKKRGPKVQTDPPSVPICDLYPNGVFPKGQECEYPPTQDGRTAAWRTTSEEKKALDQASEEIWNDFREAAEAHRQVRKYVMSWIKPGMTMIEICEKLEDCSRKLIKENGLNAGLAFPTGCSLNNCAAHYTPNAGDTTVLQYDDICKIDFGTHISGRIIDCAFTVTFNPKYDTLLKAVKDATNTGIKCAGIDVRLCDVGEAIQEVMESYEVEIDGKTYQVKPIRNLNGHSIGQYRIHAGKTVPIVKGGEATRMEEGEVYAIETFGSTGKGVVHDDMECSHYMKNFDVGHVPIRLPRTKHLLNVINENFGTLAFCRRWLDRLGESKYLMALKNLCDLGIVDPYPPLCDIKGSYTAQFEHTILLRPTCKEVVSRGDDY

[12] = biological target: Methionine aminopeptidase 1 (Homo sapiens, UniProt P53582); experiment: Inhibition of methionine aminopeptidase 1
[13] = system: HCT-116; experiment: Cytotoxicity against human HCT116 cells assessed as cell kill at >=20 pg/mL after 168 hrs by clonogenic assay; format: functional; in short: as §2
[14] = system: Mus musculus; experiment: Toxicity in human HCT116 xenografted SCID mouse at 125 ug/mouse dosed as bolus dose after 23 days; format: organism-based; conditions: in vivo, 552 h
In short: (§3)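 Bolus injection into SCID mice bearing HCT-116 tumours at 125, 62 or 31 μg/mouse; tumour growth read as %T/C against controls at 23 days.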

[15] = system: HCT-116; experiment: Anticancer activity against human HCT116 xenografted in SCID mouse at 62 ug/mouse dosed as bolus dose after 23 days relative to control; format: functional; in short: as §3
[16] = system: HCT-116; experiment: Anticancer activity against human HCT116 xenografted in SCID mouse at 31 ug/mouse dosed as bolus dose after 23 days relative to control; format: functional; in short: as §3
[17] = system: MCF7; experiment: Growth inhibition of human MCF7 cells; format: functional
[18] = system: PC-3; experiment: Cytotoxicity against human PC3 cells; format: functional, cell-based
[19] = system: HCT-116; experiment: Cytotoxicity against human HCT116 cells assessed as cell kill at >=3 ng/mL after 2 hrs by clonogenic assay; format: functional; in short: as §2
[20] = system: HCT-116; experiment: Cytotoxicity against human HCT116 cells assessed as cell kill at >=2 ng/mL after 24 hrs by clonogenic assay; format: functional; in short: as §2

SMILES: C=C1C[C@H](C)C[C@@H]2CC=C[C@@H](C/C=C\C(=O)O[C@H]([C@@H](O)/C=C/[C@@H]3CC(C)=CCO3)C[C@@H]3O[C@H]3[C@@H](O)C1)O2 [FIJIANOLIDE B]
- IC50 [1]: 29 nM
- T/C [2]: 80%
- T/C [3]: 11%
- Activity [4]: Non-toxic
- Activity [5]: Non-toxic
- IC50 [6]: 2 nM
- CC50 [6]: 7 nM

SMILES: C=CC/C=C\Cc1csc(C(C)(C)[C@H](O)C/C=C\C(=C)CCNC(=O)OC)n1 [MYCOTHIAZOLE]
- MTD [7]: 3 mg/kg
- IC50 [8]: 1.5 ng/mL (≈ 3.71 nM)
- Activity [9]: >10 µg/mL
- Activity [10]: >10 µg/mL

SMILES: CCC(C)CCCCCCCCCCC(=O)O[C@H]1CC[C@H](NC(=O)[C@H](OC)[C@H](O)[C@@H](O)[C@H](O)/C=C/C(C)C)C(=O)N(C)C1 (some centres not stated) [BENGAMIDE O]
- IC50 [11]: > 50000 nM

SMILES: CO[C@@H]1[C@H](OC(=O)NC(=O)CCl)CC[C@]2(CO2)[C@H]1[C@@]1(C)O[C@@H]1CC=C(C)C [O-CHLOROACETYLCARBAMOYLFUMAGILLOL]
- IC50 [12]: Not Active

SMILES: C=C(C)C[C@H](OC)[C@H](O)C(=O)N[C@@H](OC)C1C[C@@H](O)C(C)(C)[C@@H](C[C@H](O)[C@@H](C)[C@@H]2Cc3c(C)c(O)cc(O)c3C(=O)O2)O1 (some centres not stated) [IRCINIASTATIN]
- Activity [13]: 90%
- MTD [7]: 0.125 mg/kg
- Activity [14]: Toxic
- T/C [15]: 75%
- T/C [16]: 86%
- GI50 [17]: 5.2 nM
- CC50 [6]: < 2.5 nM
- IC50 [18]: 1 nM
- Activity [19]: 90%
- Activity [20]: 90%

- IC50 [11]: > 300000 nM
SMILES: CC(C)(C)OC(=O)Nc1cccnc1C(=O)Nc1nccs1

- IC50 [12]: Not Active
- IC50 [11]: 30 nM
SMILES: CO[C@@H]1[C@H](OC(=O)/C=C/C=C/C=C/C=C/C(=O)O)CC[C@]2(CO2)[C@H]1[C@@]1(C)O[C@@H]1CC=C(C)C [FUMAGILLIN]

SMILES: CO[C@@H]1C(=O)CC[C@]2(CO2)[C@@]1(O)[C@@]1(C)O[C@@H]1CC=C(C)C [OVALICIN]
- IC50 [12]: Not Active
